These results are taken from ChEMBL document CHEMBL3785089, “Design and Synthesis of Irreversible Analogues of Bardoxolone Methyl for the Identification of Pharmacologically Relevant Targets and Interaction Sites” (J Med Chem, 2016).

Calls of active or inactive are those of the source. No cut-off for these calls is given here.

Assay [1] has as its target Kelch-like ECH-associated protein 1 (Mus musculus) (UniProt Q9Z2X8). Put plainly: Binding affinity to recombinant mouse poly His-tagged Keap1 expressed in Escherichia coli assessed as chemical modification of Cys-257 residue incubated up to 24 hrs by LC-MS/MS analysis. The procedure, abridged:
(§1)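 Recombinant His-tagged protein (human GSTP1 or mouse Keap1) purified by nickel affinity and incubated on-bead with the stated molar excess of compound for up to 24 h, pH 8.4, 37 °C. Free cysteines capped with 55 mM iodoacetamide for 15 min, trypsin digest overnight at 37 °C, LC-MS/MS detection of adduct mass shifts on peptide y/b ions.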

In assay [2] the target is T1, Nuclear factor erythroid 2-related factor 2 (Rattus norvegicus) (UniProt O54968).
T1 sequence (whole entry): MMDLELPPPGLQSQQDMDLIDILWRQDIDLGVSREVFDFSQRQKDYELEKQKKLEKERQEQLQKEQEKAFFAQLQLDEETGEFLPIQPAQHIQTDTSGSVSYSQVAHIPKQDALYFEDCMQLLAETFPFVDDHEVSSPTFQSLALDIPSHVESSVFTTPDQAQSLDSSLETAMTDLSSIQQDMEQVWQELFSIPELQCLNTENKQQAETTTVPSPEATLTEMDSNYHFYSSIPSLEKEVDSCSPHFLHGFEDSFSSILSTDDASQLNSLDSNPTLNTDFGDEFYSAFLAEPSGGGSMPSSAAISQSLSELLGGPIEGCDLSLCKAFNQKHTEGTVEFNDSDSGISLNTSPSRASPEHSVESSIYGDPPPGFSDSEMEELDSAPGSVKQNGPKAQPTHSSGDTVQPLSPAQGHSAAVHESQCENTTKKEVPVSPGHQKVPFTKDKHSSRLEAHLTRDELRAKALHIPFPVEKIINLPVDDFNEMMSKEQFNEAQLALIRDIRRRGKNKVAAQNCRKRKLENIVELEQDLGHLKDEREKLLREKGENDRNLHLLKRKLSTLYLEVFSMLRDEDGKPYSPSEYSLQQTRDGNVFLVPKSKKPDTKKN
Put plainly: Stabilization of NRF2 in rat H42E cells expressing ARE8L at 0.01 to 30 nM after 1 hr by Western blot analysis. The class given is cell-based. The procedure, abridged: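 H4IIE-ARE8L cells exposed 1 h to the compound. Nrf2 protein accumulation detected by immunoblot. DMSO (0.5%) served as negative control and MG132 (10 μM) as positive control. Representative of n=3 independent experiments.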

For assay [3], the target named is T1, Nuclear factor erythroid 2-related factor 2 (Rattus norvegicus). Put plainly: Induction of NRF2 activation in rat H42E cells expressing ARE8L assessed as reporter transgene activity after 24 hrs by luminescence assay. It counts as cell-based. The procedure, abridged: (§2)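 Reporter cells (H4IIE-ARE8L) exposed 24 h to compounds at 0.5% DMSO. Cells washed in PBS, then given 150 µg/mL D-luciferin in PBS for 5 min before reading luminescence. Signal normalised to vehicle-treated cells. The concentration giving a 2-fold rise in reporter activity (CD) was taken from the concentration-response data. Mean ± S.D., n=4.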

Assay [4] is described as follows: Cytotoxicity against rat H42E cells expressing ARE8L assessed as cellular ATP level after 24 hrs by Celltiter-Glo luminescent cell viability assay. It counts as cell-based. The procedure, abridged:
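H4IIE-ARE8L rat hepatoma cells grown in DMEM with 10% FBS, glutamine, HEPES and non-essential amino acids, and exposed 24 h to compounds at 0.5% DMSO. Cellular ATP measured by CellTiter-Glo luminescence and expressed relative to vehicle. Mean ± S.D., n=4.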

Assay [5] has as its target Kelch-like ECH-associated protein 1 (Mus musculus) (UniProt Q9Z2X8). Put plainly: Binding affinity to recombinant mouse poly His-tagged Keap1 expressed in Escherichia coli assessed as chemical modification of Cys-288 residue incubated up to 24 hrs by LC-MS/MS analysis. The procedure, abridged: as §1
Assay [6] has the same target. Put plainly: Binding affinity to recombinant mouse poly His-tagged Keap1 expressed in Escherichia coli assessed as chemical modification of Cys-434 residue incubated up to 24 hrs by LC-MS/MS analysis. The procedure, abridged:
as §1

The target is the same in assay [7]. Put plainly: Binding affinity to recombinant mouse poly His-tagged Keap1 expressed in Escherichia coli assessed as chemical modification of Cys-613 residue incubated up to 24 hrs by LC-MS/MS analysis. The procedure, abridged:
as §1

The target of assay [8] is Glutathione S-transferase P (Homo sapiens) (UniProt P09211). Put plainly: Binding affinity to recombinant human poly His-tagged GSTP1 expressed in Escherichia coli assessed as chemical modification at Cys-47 at 10:1 compound:protein molar ratio after 1 hr by LC-MS/MS analysis. The procedure, abridged:
as §1

Assay [9] can be described thus: Thiol reactivity using beta-mercaptoethanol assessed as chemical shifts at 25 degC by NMR spectroscopy.
Assay [10] can be described thus: Thiol reactivity using N-acetyl cysteine assessed as chemical shifts at 25 degC by NMR spectroscopy.
Assay [11] has as its target Kelch-like ECH-associated protein 1 (Mus musculus) (UniProt Q9Z2X8). Put plainly: Binding affinity to recombinant mouse poly His-tagged Keap1 expressed in Escherichia coli assessed as chemical modification of Cys-273 residue incubated up to 24 hrs by LC-MS/MS analysis. The procedure, abridged: as §1
Assay [12] has the same target. Put plainly: Binding affinity to recombinant mouse poly His-tagged Keap1 expressed in Escherichia coli assessed as chemical modification of Cys-489 residue incubated up to 24 hrs by LC-MS/MS analysis. The procedure, abridged: as §1
Assay [13] deals with T1, Nuclear factor erythroid 2-related factor 2 (Rattus norvegicus). Put plainly: Induction of NRF2 activation in rat H42E cells expressing ARE8L assessed as increase in reporter transgene activity after 24 hrs by luminescence assay. The class given is cell-based. The procedure, abridged:
as §2

The nature of assay [14]: Thiol reactivity using beta-mercaptoethanol assessed as chemical shifts in presence of triethylamine at 25 degC by NMR spectroscopy.
Assay [15] deals with Kelch-like ECH-associated protein 1 (Mus musculus) (UniProt Q9Z2X8). Put plainly: Binding affinity to mouse V5-tagged Keap1 expressed in HEK293T cells assessed as chemical modification of Cys-257 residue at 100 uM incubated for by LC-MS/MS analysis. It counts as cell-based. The note with it: HEK-293T. The procedure, abridged: (§3)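 Mouse Keap1-V5 expressed ectopically in HEK293T cells; cells exposed to 100 µM compound for 1 h. Keap1-V5 immunopurified from lysates, free cysteines capped with iodoacetamide, trypsin-digested overnight at 37 °C, then LC-MS/MS. Modification frequency per cysteine from n=4 independent experiments.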

Assay [16] has the same target. Put plainly: Binding affinity to mouse V5-tagged Keap1 expressed in HEK293T cells assessed as chemical modification of Cys-288 residue at 100 uM incubated for by LC-MS/MS analysis. The class given is cell-based. The note with it: HEK-293T. The procedure, abridged:
as §3

For assay [17] the target is unchanged. Put plainly: Binding affinity to mouse V5-tagged Keap1 expressed in HEK293T cells assessed as chemical modification of Cys-489 residue at 100 uM incubated for by LC-MS/MS analysis. It counts as cell-based. The note with it: HEK-293T. The procedure, abridged: as §3
For assay [18] the target is unchanged. Put plainly: Binding affinity to mouse V5-tagged Keap1 expressed in HEK293T cells assessed as chemical modification of Cys-273 residue at 100 uM incubated for by LC-MS/MS analysis. The note with it: HEK-293T. It counts as cell-based. The procedure, abridged:
as §3

For assay [19] the target is unchanged. Put plainly: Binding affinity to mouse V5-tagged Keap1 expressed in HEK293T cells assessed as chemical modification of Cys-434 residue at 100 uM incubated for by LC-MS/MS analysis. The note with it: HEK-293T. It counts as cell-based. The procedure, abridged: as §3
Assay [20] concerns the target Glutathione S-transferase P (Homo sapiens) (UniProt P09211). Put plainly: Binding affinity to recombinant human poly His-tagged GSTP1 expressed in Escherichia coli assessed as chemical modification at Cys-47 at 100:1 compound:protein molar ratio after 24 hrs by LC-MS/MS analysis. The procedure, abridged:
as §1

For assay [21] the target is unchanged. Put plainly: Binding affinity to recombinant human poly His-tagged GSTP1 expressed in Escherichia coli assessed as chemical modification of Cys-47 residue at 1:1 compound:protein molar ratio after 24 hrs by LC-MS/MS analysis in presence of methyl 2-cyano-3,12-dioxooleana-1,9(11)-dien-28-oate. The procedure, abridged: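 Competition format. His-tagged human GSTP1 was held on-bead at pH 8.4, 37 °C and pre-incubated 1 h with molar excesses of the competitor. The probe was then added at 1:1 molar ratio for another 24 h, with the competitor kept in the buffer. Cysteines capped with iodoacetamide, followed by tryptic digestion and LC-MS/MS of Cys-47 modification.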

Chain of Glutathione S-transferase P (Homo sapiens) (P09211 2-210 limits assumed): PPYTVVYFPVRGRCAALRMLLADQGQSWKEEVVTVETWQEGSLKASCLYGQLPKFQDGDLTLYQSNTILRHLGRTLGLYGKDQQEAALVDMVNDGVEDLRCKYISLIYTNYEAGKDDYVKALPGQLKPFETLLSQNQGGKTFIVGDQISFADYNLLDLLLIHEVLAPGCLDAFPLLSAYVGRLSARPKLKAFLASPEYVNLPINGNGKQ
Chain of Kelch-like ECH-associated protein 1 (Mus musculus) (Q9Z2X8 whole entry): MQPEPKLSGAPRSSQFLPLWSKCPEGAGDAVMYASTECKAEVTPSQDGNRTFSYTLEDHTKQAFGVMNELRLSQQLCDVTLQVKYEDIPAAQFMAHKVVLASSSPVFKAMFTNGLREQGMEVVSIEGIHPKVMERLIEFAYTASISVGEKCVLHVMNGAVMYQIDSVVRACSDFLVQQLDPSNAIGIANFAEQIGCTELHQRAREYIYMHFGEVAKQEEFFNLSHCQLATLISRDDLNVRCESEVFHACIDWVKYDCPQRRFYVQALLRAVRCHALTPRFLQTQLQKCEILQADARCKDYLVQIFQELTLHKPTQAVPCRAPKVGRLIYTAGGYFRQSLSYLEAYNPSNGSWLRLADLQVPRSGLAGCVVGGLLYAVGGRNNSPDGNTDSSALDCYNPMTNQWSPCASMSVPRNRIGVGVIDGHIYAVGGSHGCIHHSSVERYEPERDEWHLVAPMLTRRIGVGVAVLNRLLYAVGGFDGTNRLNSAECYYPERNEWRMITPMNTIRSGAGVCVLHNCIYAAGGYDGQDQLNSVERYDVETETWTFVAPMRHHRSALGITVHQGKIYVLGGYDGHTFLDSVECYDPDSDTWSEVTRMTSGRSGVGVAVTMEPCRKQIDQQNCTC

With `COC(=O)[C@]12CCC(C)(C)C[C@H]1[C@H]1C(=O)C=C3[C@@]4(C)C=C(C#N)C(=O)C(C)(C)[C@@H]4CC[C@@]3(C)[C@]1(C)CC2` [BARDOXOLONE METHYL], the result in assay [1], in [5], in assay [6], in assay [7], in assay [11] and in assay [12] was inactive. Further, the result in [2] and in assay [8] was Active. Further, the CD in assay [3] amounted to 0.0005 µM. Besides, in assay [4], the IC50 amounted to 1.4 µM. The results for the Activity in assay [9] and in [10] were 5.85 ppm and 5.81 ppm, respectively.

In the case of `COC(=O)[C@]12CCC(C)(C)C[C@H]1[C@H]1C(=O)C=C3[C@@]4(C)C=CC(=O)C(C)(C)[C@@H]4CC[C@@]3(C)[C@]1(C)CC2`, the CD in [3] came out at 0.9 µM. Also, the Activity entry in assay [13] was “Dose-dependent effect”.

In the case of `COC(=O)[C@]12CCC(C)(C)C[C@H]1[C@H]1C(=O)C=C3[C@@]4(C)[C@H]5O[C@H]5C(=O)C(C)(C)[C@@H]4CC[C@@]3(C)[C@]1(C)CC2`, the CD in assay [3] worked out at 15.4 µM. Further, the Activity result in assay [13] was “Dose-dependent effect”.

Regarding `COC(=O)[C@]12CCC(C)(C)C[C@H]1[C@H]1C(=O)C=C3[C@@]4(C)CC[C@H](OC(C)=O)C(C)(C)[C@@H]4CC[C@@]3(C)[C@]1(C)CC2`, in [3], the CD came out at 17.6 µM.

Take `COC(=O)[C@]12CCC(C)(C)C[C@H]1[C@H]1C(=O)C=C3[C@@]4(C)CC(C#N)C(=O)C(C)(C)[C@@H]4CC[C@@]3(C)[C@]1(C)CC2` (some centres undefined): the CD in assay [3] was 0.009 µM. Also, the outcome in [9] and in assay [14] was inactive.

In the case of `COC(=O)[C@]12CCC(C)(C)C[C@H]1[C@H]1C(=O)C=C3[C@@]4(C)[C@H]5O[C@@]5(C#N)C(=O)C(C)(C)[C@@H]4CC[C@@]3(C)[C@]1(C)CC2`, the Activity entry in assay [1] is “Dose-dependent effect”; in assay [5], “Dose-dependent effect”; in assay [6], “Dose-dependent effect”; in [7], “Dose-dependent effect”; in [14] it was 5.15 ppm; in assay [11], “Dose-dependent effect”. For the same molecule, in assay [12], the Activity entry is “Dose-dependent effect”. For the same molecule, the CD in assay [3] amounted to 0.002 µM. Also, the 50% inhibitory concentration (IC50) in assay [4] worked out at 4.3 µM. Further, the outcome in assay [15], in assay [16], in assay [17], in assay [18], in [19] and in [20] was Active. For the same molecule, the result in assay [21], in assay [9] and in assay [10] was inactive.

As for `COC(=O)[C@]12CCC(C)(C)C[C@H]1[C@H]1C(=O)C=C3[C@@]4(C)CCC(=O)C(C)(C)[C@@H]4CC[C@@]3(C)[C@]1(C)CC2`, the CD in [3] was 1.2 µM.
